Assay results taken from ChEMBL document CHEMBL1287724, “Discovery of INCB3344, a potent, selective and orally bioavailable antagonist of human and murine CCR2” (Bioorg Med Chem Lett, 2010).
pIC50: −log10 of the molar value.

Columns and labels:
[1] = target: C-C chemokine receptor type 2 (Homo sapiens, UniProt P41597); assay: Displacement of [125I]MCP1 from human CCR2 after 30 mins by gamma counter
[2] = target: C-C chemokine receptor type 2 (Mus musculus, UniProt P51683); assay: Displacement of [125I]MCP1 from mouse CCR2 after 30 mins by gamma counter
C-C chemokine receptor type 2 (Mus musculus, UniProt P51683), sequence (P51683 whole entry): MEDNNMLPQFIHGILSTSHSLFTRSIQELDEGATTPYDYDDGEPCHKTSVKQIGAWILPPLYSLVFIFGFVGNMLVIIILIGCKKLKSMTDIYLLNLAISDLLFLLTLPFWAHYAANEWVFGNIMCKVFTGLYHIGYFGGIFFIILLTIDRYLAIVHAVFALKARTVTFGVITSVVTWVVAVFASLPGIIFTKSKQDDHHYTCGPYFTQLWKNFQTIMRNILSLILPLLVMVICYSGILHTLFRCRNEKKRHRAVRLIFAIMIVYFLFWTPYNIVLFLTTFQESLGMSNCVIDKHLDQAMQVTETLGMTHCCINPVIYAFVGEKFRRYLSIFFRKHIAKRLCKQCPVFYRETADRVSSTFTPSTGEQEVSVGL

[3] = Protein binding in human serum assessed as unbound fraction; assay type: ADME, cell-free; conditions: read-out: PB
[4] = Protein binding in mouse serum assessed as unbound fraction; assay type: ADME, cell-free; conditions: read-out: PB
[5] = target: T1, C-C chemokine receptor type 2 (Rattus norvegicus, UniProt O55193); assay: Inhibition of rat CCR2
T1 sequence (O55193 whole entry): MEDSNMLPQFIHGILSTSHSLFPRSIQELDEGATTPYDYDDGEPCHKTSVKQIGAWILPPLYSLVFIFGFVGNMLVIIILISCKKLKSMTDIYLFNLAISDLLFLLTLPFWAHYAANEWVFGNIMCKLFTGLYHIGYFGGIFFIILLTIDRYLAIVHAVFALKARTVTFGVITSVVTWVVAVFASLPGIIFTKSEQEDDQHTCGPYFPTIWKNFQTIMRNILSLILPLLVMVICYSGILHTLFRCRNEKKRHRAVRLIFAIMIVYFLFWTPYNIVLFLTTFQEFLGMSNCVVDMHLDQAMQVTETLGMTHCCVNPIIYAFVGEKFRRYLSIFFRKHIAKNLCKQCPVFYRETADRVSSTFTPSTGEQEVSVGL

CCR2 protein = target: T2, CCR2 protein (Macaca fascicularis, UniProt Q6Y3N0); assay: Inhibition of cynomolgus CCR2
T2 sequence (Q6Y3N0 whole entry): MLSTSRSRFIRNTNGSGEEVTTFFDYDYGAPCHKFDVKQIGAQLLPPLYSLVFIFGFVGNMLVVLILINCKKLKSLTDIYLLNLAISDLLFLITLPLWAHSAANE

[6] = target: T3, C-C chemokine receptor type 1 (Mus musculus, UniProt P51675); assay: Inhibition of mouse CCR1
T3 sequence (P51675 whole entry): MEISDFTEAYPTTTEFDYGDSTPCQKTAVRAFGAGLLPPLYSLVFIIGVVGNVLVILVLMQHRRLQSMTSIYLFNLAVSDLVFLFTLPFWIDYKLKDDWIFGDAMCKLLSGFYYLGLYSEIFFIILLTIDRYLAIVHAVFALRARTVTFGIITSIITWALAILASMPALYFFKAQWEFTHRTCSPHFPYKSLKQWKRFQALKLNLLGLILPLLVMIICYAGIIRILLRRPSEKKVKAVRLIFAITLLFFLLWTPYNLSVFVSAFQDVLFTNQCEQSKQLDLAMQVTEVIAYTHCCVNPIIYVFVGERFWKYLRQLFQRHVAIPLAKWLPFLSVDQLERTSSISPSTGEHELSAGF

[7] = target: C-C chemokine receptor type 5 (Mus musculus, UniProt P51682); assay: Inhibition of mouse CCR5
C-C chemokine receptor type 5, sequence (P51682 whole entry): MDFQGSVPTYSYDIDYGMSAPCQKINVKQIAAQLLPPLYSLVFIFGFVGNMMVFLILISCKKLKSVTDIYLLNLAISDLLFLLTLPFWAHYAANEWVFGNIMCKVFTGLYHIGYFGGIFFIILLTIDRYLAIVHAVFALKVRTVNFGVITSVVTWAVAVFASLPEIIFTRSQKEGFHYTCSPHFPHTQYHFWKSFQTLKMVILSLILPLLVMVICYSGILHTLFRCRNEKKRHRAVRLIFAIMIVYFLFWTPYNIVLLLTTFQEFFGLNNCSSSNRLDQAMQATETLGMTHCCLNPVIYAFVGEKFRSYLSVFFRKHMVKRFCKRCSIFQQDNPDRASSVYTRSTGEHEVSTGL

[8] = Clearance in CD-1 mouse at 5 mg/kg, iv; assay type: ADME, organism-based; parameters: dose 5 mg/kg, route intravenous; conditions: in vivo
Method in brief: (§1)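 CD-1 mice dosed intravenously at 5 mg/kg and orally at 10 mg/kg. Clearance, steady-state volume of distribution and half-life were taken from the iv arm. Cmax and AUC were taken from the po arm. Oral bioavailability was derived from the po and iv exposures.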

Mus musculus = assay: Volume of distribution at steady state in CD-1 mouse at 5 mg/kg, iv; assay type: ADME, organism-based; parameters: dose 5 mg/kg, route intravenous; conditions: in vivo; method in brief: as §1
[9] = Half life in CD-1 mouse at 5 mg/kg, iv; assay type: ADME, organism-based; parameters: dose 5 mg/kg, route intravenous; conditions: in vivo; method in brief: as §1
[10] = Cmax in CD-1 mouse at 10 mg/kg, po; assay type: ADME, organism-based; parameters: dose 10 mg/kg, route oral; conditions: in vivo; method in brief: as §1
[11] = AUC in CD-1 mouse at 10 mg/kg, po; assay type: ADME, organism-based; parameters: dose 10 mg/kg, route oral; conditions: plasma; method in brief: as §1
[12] = Oral bioavailability in CD-1 mouse at 10 mg/kg, po; assay type: ADME, organism-based; conditions: in vivo; method in brief: as §1
[13] = Cmax in BALB/c mouse at 10 mg/kg, po; assay type: ADME, organism-based; parameters: dose 10 mg/kg, route oral; conditions: in vivo
[14] = AUC in BALB/c mouse at 10 mg/kg, po; assay type: ADME, organism-based; parameters: dose 10 mg/kg, route oral; conditions: plasma
[15] = target: Voltage-gated inwardly rectifying potassium channel KCNH2 (Homo sapiens, UniProt Q12809)
Voltage-gated inwardly rectifying potassium channel KCNH2, sequence (Q12809 whole entry): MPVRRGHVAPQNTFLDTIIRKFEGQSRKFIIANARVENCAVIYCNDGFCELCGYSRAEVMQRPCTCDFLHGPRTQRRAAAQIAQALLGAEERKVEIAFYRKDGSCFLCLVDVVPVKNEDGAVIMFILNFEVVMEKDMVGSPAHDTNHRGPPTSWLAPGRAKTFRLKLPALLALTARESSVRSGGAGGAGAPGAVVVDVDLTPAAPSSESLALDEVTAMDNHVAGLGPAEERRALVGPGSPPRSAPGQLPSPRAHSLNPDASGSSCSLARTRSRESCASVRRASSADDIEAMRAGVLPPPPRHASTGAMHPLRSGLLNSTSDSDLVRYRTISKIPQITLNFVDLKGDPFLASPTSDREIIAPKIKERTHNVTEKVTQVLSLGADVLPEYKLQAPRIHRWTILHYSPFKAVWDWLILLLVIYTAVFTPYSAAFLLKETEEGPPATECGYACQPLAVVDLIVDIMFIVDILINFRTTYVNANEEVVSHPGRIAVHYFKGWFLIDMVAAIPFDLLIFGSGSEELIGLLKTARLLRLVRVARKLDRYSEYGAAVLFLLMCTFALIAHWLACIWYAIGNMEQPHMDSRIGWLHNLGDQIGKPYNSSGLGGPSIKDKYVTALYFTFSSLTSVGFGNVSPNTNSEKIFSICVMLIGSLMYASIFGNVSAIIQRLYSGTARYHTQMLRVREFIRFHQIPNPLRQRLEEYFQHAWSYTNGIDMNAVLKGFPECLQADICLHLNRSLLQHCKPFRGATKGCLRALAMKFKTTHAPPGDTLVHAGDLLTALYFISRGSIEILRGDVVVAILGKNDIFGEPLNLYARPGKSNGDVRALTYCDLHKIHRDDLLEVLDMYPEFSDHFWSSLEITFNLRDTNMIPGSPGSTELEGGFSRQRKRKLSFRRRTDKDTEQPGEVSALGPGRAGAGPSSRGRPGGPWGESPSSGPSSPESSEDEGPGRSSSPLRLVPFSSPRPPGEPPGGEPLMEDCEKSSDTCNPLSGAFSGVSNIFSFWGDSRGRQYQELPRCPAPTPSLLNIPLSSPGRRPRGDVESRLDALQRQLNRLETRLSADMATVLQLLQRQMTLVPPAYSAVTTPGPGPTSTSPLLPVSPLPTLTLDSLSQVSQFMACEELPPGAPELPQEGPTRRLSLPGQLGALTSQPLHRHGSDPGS

C-C chemokine receptor type 2 (Homo sapiens, UniProt P41597), sequence (P41597 whole entry): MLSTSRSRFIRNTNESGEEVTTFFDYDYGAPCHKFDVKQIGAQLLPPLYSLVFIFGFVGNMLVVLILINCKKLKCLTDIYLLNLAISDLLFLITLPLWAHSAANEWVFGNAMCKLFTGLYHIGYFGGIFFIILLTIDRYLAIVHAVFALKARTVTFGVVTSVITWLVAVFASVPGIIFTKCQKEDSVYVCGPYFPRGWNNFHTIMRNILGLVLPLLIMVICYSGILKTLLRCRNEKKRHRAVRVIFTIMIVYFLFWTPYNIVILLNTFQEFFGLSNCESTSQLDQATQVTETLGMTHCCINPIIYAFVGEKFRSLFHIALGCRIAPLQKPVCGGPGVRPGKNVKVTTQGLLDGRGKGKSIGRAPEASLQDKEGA

Work on `O=C(CNC(=O)c1cccc(C(F)(F)F)c1)N[C@H]1CN([C@H]2CC[C@@H](c3ccccc3)CC2)C[C@@H]1OCc1ccccc1` yielded a pIC50 [1] of 7.77 and a pIC50 [2] of 7.29.
Compound `CCO[C@H]1CN([C@H]2CC[C@@](O)(c3ccccc3)CC2)C[C@@H]1NC(=O)CNC(=O)c1cccc(C(F)(F)F)c1` has a pIC50 [1] of 8.64, a pIC50 [2] of 8.00 and a fraction unbound [3] of 0.26. For the same compound, the fraction unbound [4] was 0.18.
`CCO[C@H]1CN([C@H]2CC[C@@](O)(c3ccc(C)cc3)CC2)C[C@@H]1NC(=O)CNC(=O)c1cccc(C(F)(F)F)c1` gave a pIC50 [1] of 8.64, a pIC50 [2] of 8.68 and a fraction unbound [4] of 0.079.
`CCO[C@H]1CN([C@H]2CC[C@@](O)(c3ccc4c(c3)OCO4)CC2)C[C@@H]1NC(=O)CNC(=O)c1cccc(C(F)(F)F)c1` showed a fraction unbound [3] of 0.24, a fraction unbound [4] of 0.15 and a pIC50 [5] of 8.14. For the same compound, the pIC50 (CCR2 protein) was 7.80, the pIC50 [6] was < 6.00 and the pIC50 [7] was < 5.52. The clearance [8] was 5.1 L/h/kg, the Vdss (Mus musculus) was 2.8 L/kg and the half-life [9] was 1 h. For the same compound, the Cmax [10] was 1.89 µM, the AUC [11] was 2.66 µM·h and the bioavailability [12] was 47%. It also gave a Cmax [13] of 0.961 µM, an AUC [14] of 3.89 µM·h and a pIC50 [15] of 4.89.
In the case of `O=C(CNC(=O)c1cccc(C(F)(F)F)c1)N[C@H]1CN([C@H]2CC[C@@H](c3ccccc3)C2)C[C@@H]1O`, the pIC50 [1] was 6.92.
With `O=C(CNC(=O)c1cccc(C(F)(F)F)c1)N[C@H]1CN([C@H]2CC[C@H](c3ccccc3)C2)C[C@@H]1O` the pIC50 [1] was < 6.00.
With `O=C(CNC(=O)c1cccc(C(F)(F)F)c1)N[C@H]1CN([C@H]2CCC[C@@H](c3ccccc3)C2)C[C@@H]1O` the pIC50 [1] was < 6.00.
With `O=C(CNC(=O)c1cccc(C(F)(F)F)c1)N[C@H]1CN([C@H]2CCC[C@H](c3ccccc3)C2)C[C@@H]1O` the pIC50 [1] was < 6.00.
Compound `O=C(CNC(=O)c1cccc(C(F)(F)F)c1)N[C@H]1CN([C@H]2CC[C@@H](c3ccccc3)CC2)C[C@@H]1O` has a pIC50 [1] of 8.13, a pIC50 [2] of 6.73 and a fraction unbound [3] of 0.026.
With `O=C(CNC(=O)c1cccc(C(F)(F)F)c1)N[C@H]1CN([C@H]2CC[C@H](c3ccccc3)CC2)C[C@@H]1O` the pIC50 [1] was < 6.00.
`O=C(CNC(=O)c1cccc(C(F)(F)F)c1)N[C@H]1CN(C2CCN(c3ccccc3)CC2)C[C@@H]1O` showed a pIC50 [1] of 6.19.
In the case of `CCO[C@H]1CN([C@H]2CC[C@@H](c3ccccc3)CC2)C[C@@H]1NC(=O)CNC(=O)c1cccc(C(F)(F)F)c1`, the pIC50 [1] was 9.02, the pIC50 [2] was 8.72 and the fraction unbound [3] was < 0.005. For the same compound, the fraction unbound [4] was 0.023.
With `CCCO[C@H]1CN([C@H]2CC[C@@H](c3ccccc3)CC2)C[C@@H]1NC(=O)CNC(=O)c1cccc(C(F)(F)F)c1` the pIC50 [1] was 8.54 and the pIC50 [2] was 8.72.
In the case of `CCCCO[C@H]1CN([C@H]2CC[C@@H](c3ccccc3)CC2)C[C@@H]1NC(=O)CNC(=O)c1cccc(C(F)(F)F)c1`, the pIC50 [1] was 7.33 and the pIC50 [2] was 7.27.
